test: Toxicity liver stage against HepG2, at 10uM; format: cell-based; parameters: test concentration 10 uM, cell line HepG2-A16-CD81EGFP; details: human, HepG2-A16-CD81EGFP cells; read-out: INHIBITION
Method in brief: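 Uninfected HepG2-A16-CD81EGFP cells, 3 × 10^3 per well, 1536-well, plated on prespotted compound at 10 μM final, parasite-free screening media added to match infected plates; puromycin 10 μM positive, DMSO 0.5% negative; run in parallel with 48 h PbLuc assay at 37 °C, 5% CO2; viability by CellTiter-Glo luminescence, normalized to controls.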

Compared with O=C1N[C@@H]2CCN(C(=O)C3CC3)[C@@H]2C(=O)N1c1ccccc1, O=C(C1CCCO1)N1CC[C@@H]2CN(Cc3ccccc3)S(=O)(=O)[C@@H]2CC1 (some centres undefined) is higher in cytotoxicity at 10 µM: 1.44% for the first, 12.9% for the second.

Going from CCn1nc(C)cc1NC(=O)CCn1nc(C)c2ccccc21 to CCn1nc(C)c(-c2cncn2Cc2ccccc2CN(C)C)c1C, the cytotoxicity at 10 µM rises from 4.98% to 12.4%.

Going from Cn1cccc1C(O)CNC(=O)c1ccc(C(F)(F)F)cc1 (centres undefined) to Cn1cccc1C(CNC(=O)c1ccc(F)cc1F)N1CCCCCC1 (centres undefined), the cytotoxicity at 10 µM falls from 2.9% to 2.19%.

Compared with CNC(=O)NC(=O)CN1CCN(c2ccc(C(=O)OC)cc2)CC1C (centres undefined), Cc1cnn(C2CCCN(C(=O)c3ccc(-n4ccnc4)cc3)C2)c1 (centres undefined) is higher in cytotoxicity at 10 µM: -1.98% for the first, -1.14% for the second.

First: CCc1ccccc1OCCN1CC[C@@]2(O)CCNC[C@H]2C1
Second: O=c1n(CC2CC2)nc(C2CCNCC2)n1Cc1ccccc1
The cytotoxicity at 10 µM of the first is lower: -160% for the first, -4.8% for the second.

Going from CN(C)CCN(Cc1ccc(F)cc1)C(=O)c1ccn(C)c(=O)c1 to CC(C)C(=O)NCc1ccnc(Oc2ccc(F)cc2)c1, the cytotoxicity at 10 µM rises from -4.62% to 6.06%.

First: COCCN1CCCC12CCN(Cc1cncn1C)CC2
Second: Cc1cncnc1C1CCN(C(=O)C2(C)CCCCN2C)CC1 (centres undefined)
The cytotoxicity at 10 µM of the first is higher: 8.52% for the first, 1.06% for the second.

Compared with COc1ccc(CNC(=O)Nc2cccnc2N2CCCC2)cc1O, Cc1cc(C(N)=O)ccc1NC(=O)c1nc(N2CCCCC2)ncc1Cl is lower in cytotoxicity at 10 µM: -10.7% for the first, -13.9% for the second.

First: CC(C)OCCCNC(=O)CN1CCC(N2CCN(C)C2=O)CC1
Second: CN(C)C(=O)CN1CC[C@H]2CN(C3CCOCC3)C[C@@H]2C1=O
The cytotoxicity at 10 µM of the first is lower: -6.82% for the first, -3.84% for the second.

Compared with CC(=O)c1cccc(NC(=O)CN2CCCCC2C2OCCO2)c1 (centres undefined), CC(=O)c1cccc(NC(=O)C2CN(S(=O)(=O)C3CC3)C2)c1 is higher in cytotoxicity at 10 µM: -10.5% for the first, 3.62% for the second.

Going from CN(C)C(=O)COC[C@@]12CCC[C@@H]1CNC2 to CC(=O)N(Cc1noc(C)n1)C1CCN(CC2(O)CCCCC2)C1 (centres undefined), the cytotoxicity at 10 µM rises from 0.903% to 5.69%.

First: CCc1cc(C(=O)N2CC[C@@H](c3ccc4c(c3)OCO4)[C@H](O)C2)[nH]n1
Second: CC(C)c1ccc(O)c(C(=O)N2CCN(Cc3cscn3)CC2)c1
The cytotoxicity at 10 µM of the first is lower: -3.87% for the first, -3.24% for the second.

Going from O=C(C1CCOC1)N1C[C@H]2CN(Cc3ccccn3)C[C@H]2C1 (some centres undefined) to Cc1ccc(C(=O)N2C[C@@H]3CN(c4ncccn4)C[C@@H]3C2)cc1, the cytotoxicity at 10 µM rises from 1.03% to 9.34%.

Going from CC(NS(=O)(=O)CCCC#N)c1cccc(-n2cccn2)c1 (centres undefined) to CCC(C(=O)NCc1noc(Cc2cccs2)n1)n1cccn1 (centres undefined), the cytotoxicity at 10 µM falls from 1.42% to -1.91%.

First: CCOCc1cnc2n1CCN(C(=O)Cc1ccco1)C2C (centres undefined)
Second: COCCO[C@H]1CCN(C(=O)c2ccoc2C)[C@H]1Cc1cnn(C)c1
The cytotoxicity at 10 µM of the first is higher: 3.53% for the first, -6.98% for the second.

First: CS(=O)(=O)Cc1nc(CCc2ccccc2)nn1-c1ccccn1
Second: CN(Cc1ncnn1C)C(=O)c1ccccc1NCc1ccccc1
The cytotoxicity at 10 µM of the first is lower: 3.36% for the first, 15.3% for the second.

First: O=C(Cc1ccc(F)cc1)NCCNCC1CNc2ccnn2C1 (centres undefined)
Second: O=C(NCc1ccncc1)N1CCSCC1c1ccc(Cl)cc1 (centres undefined)
The cytotoxicity at 10 µM of the first is lower: -3.47% for the first, 1.6% for the second.

Compared with O=C(c1nc2c(s1)CCCN2C(=O)C1CC1)N1CCOCC1, Cc1cc(C)c2nc(C)c(C(=O)N3CCC(N4CCCC4)CC3)cc2c1 is lower in cytotoxicity at 10 µM: 4.96% for the first, -3.19% for the second.

Compared with CCn1nc(C)c2c1cnn2CCNS(=O)(=O)CC, Cc1noc(C)c1CCC(=O)NCCc1cccs1 is lower in cytotoxicity at 10 µM: 2.63% for the first, -3.11% for the second.

Going from O=C(CN1CCOC(Cn2cccn2)C1)Nc1nccs1 (centres undefined) to CC(=O)Nc1nc(CN2CCCC2Cn2cccn2)cs1 (centres undefined), the cytotoxicity at 10 µM falls from 3.64% to -14.4%.

Compared with O=C(c1nnn(-c2ccccc2F)c1-c1ccccn1)N1CCSCC1, CN1CCN(Cc2ccccc2CNC(=O)c2ccc(Cl)cc2F)CC1 is higher in cytotoxicity at 10 µM: 1.32% for the first, 15.5% for the second.

First: COCCn1cncc1-c1nc2c([nH]1)CC(C)(C)CNC2=O
Second: Cc1n[nH]c(C)c1-c1nccnc1CC1CCN(S(C)(=O)=O)C1 (centres undefined)
The cytotoxicity at 10 µM of the first is higher: 8.42% for the first, -10.4% for the second.

First: C/C(=C\c1ccccc1)CN1CCCC(c2nnc3n2CCNCC3)C1 (centres undefined)
Second: c1ccn2c(C3CCCN3Cc3nc(C4CC4)no3)nnc2c1 (centres undefined)
The cytotoxicity at 10 µM of the first is higher: 6.97% for the first, -2.59% for the second.

First: CCC(C)(CC(=O)O)NC(=O)Cc1ccccc1F (centres undefined)
Second: COCCOc1ccccc1NC(C)C(=O)NC(=O)NC(C)(C)C (centres undefined)
The cytotoxicity at 10 µM of the first is lower: -1.28% for the first, 1.47% for the second.

Compared with NS(=O)(=O)NCc1cc(-c2ccc(C(F)(F)F)cc2)n[nH]1, O=C(O)c1cc(-c2cccnc2)cc(S(=O)(=O)NCc2ccccn2)c1 is lower in cytotoxicity at 10 µM: -6.11% for the first, -49.9% for the second.

Compared with CCNC(=O)[C@@H]1C[C@@H](NC(=O)Cc2cc(C)no2)CN1Cc1ccsc1, CCN(C)c1ncnc2c1CCN(Cc1ccsc1)CC2 is lower in cytotoxicity at 10 µM: 5.62% for the first, 1.69% for the second.

Going from CCc1noc(C)c1C(=O)N1CCN(c2nc(C)cc(OC)n2)CC1 to COc1ccc(C(=O)N2CCCC(n3nc(C)nc3C)C2)c(OC)c1 (centres undefined), the cytotoxicity at 10 µM falls from -13.8% to -18.2%.

Going from Cc1nc(C)n(CC2CCCN(CCC(=O)NC3CCCCC3)C2)n1 (centres undefined) to CCn1ccnc1CN1CCN(C(C)C(=O)N2CCCCCC2)CC1 (centres undefined), the cytotoxicity at 10 µM falls from -3.39% to -7.01%.

Compared with CS(=O)(=O)N1CCCN(C(=O)c2ccc(Cn3ccccc3=O)o2)CC1, CCN1CCN(C(=O)Cc2ccc(S(=O)(=O)C(F)F)cc2)CC1 is lower in cytotoxicity at 10 µM: -3.41% for the first, -6.43% for the second.

First: Cc1cc(CN2CCCC(NS(C)(=O)=O)C2)ccc1-n1cncn1 (centres undefined)
Second: CC(=O)N(Cc1ncc(C)o1)C1CCN(Cc2cccnc2)C1 (centres undefined)
The cytotoxicity at 10 µM of the first is lower: 3.78% for the first, 15.3% for the second.

Going from COc1cc(N2CC[C@@H](OC)[C@@H]2Cc2cnn(C)c2)ncn1 to CCc1cc(N2CCC(NCc3ccc(C)o3)CC2)ncn1, the cytotoxicity at 10 µM rises from -0.155% to 2.84%.

Going from Cc1cc(NC(=O)C(C)Nc2cccc(COCc3ccco3)c2)on1 (centres undefined) to O=C(NCCC(O)c1cccs1)c1ccco1 (centres undefined), the cytotoxicity at 10 µM falls from -2.41% to -14.7%.

First: Cc1ccc(N2C[C@H]3CCC[C@@]3(COc3cccnc3)C2)nn1
Second: Cc1ccc(N2CCCC(NCc3ccc(C)s3)C2)nn1 (centres undefined)
The cytotoxicity at 10 µM of the first is higher: 9.43% for the first, -2.51% for the second.

Going from CC1CCCN1Cc1cccc(C(=O)Nc2ccc3[nH]c(=O)oc3c2)c1 (centres undefined) to Cc1ccc(C(=O)N2CCC(Oc3cccc(C)c3C)CC2)c(=O)[nH]1, the cytotoxicity at 10 µM rises from -13.4% to -6.48%.

First: COc1cccc(CN2CCOC(c3cnccn3)C2)c1F (centres undefined)
Second: CC(=O)N1CCCC1c1nccnc1NCc1cccnc1 (centres undefined)
The cytotoxicity at 10 µM of the first is higher: 8.63% for the first, -6.72% for the second.

First: CNC(=O)c1ccc2c(c1)C1(CCN(C(C)C)CC1)C(=O)N2
Second: Cc1nc(N2CCC3(CCCN(C(C)C)C3=O)C2)c2sccc2n1 (centres undefined)
The cytotoxicity at 10 µM of the first is lower: 12.6% for the first, 18.6% for the second.

Compared with Cc1nc(-c2ccco2)ccc1C(=O)NCCCN1CCOCC1, O=C(c1cc(-c2ccco2)nc2c(Cl)cccc12)N1CC[C@H]2CNC[C@H]21 is higher in cytotoxicity at 10 µM: -4.02% for the first, -3.29% for the second.

Going from CC(C)n1ccnc1Cn1ccc2ncccc2c1=O to O=C(Cn1cnc2sccc2c1=O)NCCc1nnc2ccccn12, the cytotoxicity at 10 µM rises from -4.65% to 3.57%.

Compared with CN1[C@@H]2CC[C@H]1CN(c1nc(-c3ccncc3)nc3c1cnn3C)CC2, c1csc(N2CCCN(c3ncnc4sccc34)CC2)n1 is higher in cytotoxicity at 10 µM: 38.7% for the first, 45.3% for the second.

First: CNc1cc(C)nc(NCc2cc(C)cc3c(C)c(C)[nH]c23)n1
Second: Cc1ccc(OCCC(=O)N(C)CC(=O)Nc2cc(C)on2)c(C)c1
The cytotoxicity at 10 µM of the first is lower: -29% for the first, -16.9% for the second.

Compared with O=C(CCc1nccs1)N1CCN(c2ccc(Br)cn2)CC1, O=C(NCCNc1cnccn1)N1CCN(c2nccs2)CC1 is higher in cytotoxicity at 10 µM: -2.65% for the first, -0.84% for the second.

First: O=C(NCCNc1ncccn1)N1CCCC(C(F)(F)F)C1 (centres undefined)
Second: NC(=O)Cn1cc(NC(=O)N2CCCC(O)C2)cn1 (centres undefined)
The cytotoxicity at 10 µM of the first is higher: 1.05% for the first, -10.1% for the second.

Compared with CC(C)c1nnc2n1CCN(C(=O)c1ccccc1OCC1CC1)C2, COC(=O)c1ccc(CN2CCC(c3noc(C)n3)CC2)s1 is lower in cytotoxicity at 10 µM: 10.5% for the first, -1.51% for the second.

Compared with CC(C)c1ccc(OCCNC(=O)c2ccoc2)cc1, O=C(NCCNS(=O)(=O)c1cc(F)cc(F)c1)c1ccoc1 is higher in cytotoxicity at 10 µM: -1.92% for the first, -1.33% for the second.

Compared with Cc1cc(-n2nc(C)nc2-c2cn(CCN)nn2)ccn1, Cc1nn2c(NC(=O)CSc3ncccn3)csc2nc1=O is lower in cytotoxicity at 10 µM: 7.55% for the first, 2.74% for the second.

Compared with COCCOCCNC(=O)c1cccc(Cn2nc(C)cc2C)c1, Cc1ccsc1CCNC(=O)CCC1CCCCN1C (centres undefined) is lower in cytotoxicity at 10 µM: 17.6% for the first, -3.13% for the second.

First: CC(C)(C)c1ccc(CN2C[C@H]3CC(O)C[C@H]3C2)c(OCC(N)=O)c1 (some centres undefined)
Second: CC(C)(C)OC(=O)NCC1CCN(C(=O)c2cc(Cl)c[nH]2)CC1
The cytotoxicity at 10 µM of the first is higher: 2.71% for the first, -3.26% for the second.

Compared with CCN1CC2(CC1=O)CN(C(=O)C(C)C)CCN(S(C)(=O)=O)C2 (centres undefined), COc1cccc(CN2CCCC3(CCN(C(=O)[C@H]4CCCO4)C3)C2)c1 (some centres undefined) is higher in cytotoxicity at 10 µM: -4.54% for the first, 5.01% for the second.

Compared with O=C(NC1CCCCNC1=O)c1cc2ccccc2[nH]c1=O (centres undefined), O=C1NCCN(C(=O)c2cn3ccsc3n2)C1c1cccc(F)c1 (centres undefined) is higher in cytotoxicity at 10 µM: -6.08% for the first, -5.18% for the second.

Compared with Cc1cccc(CN2CC[C@@H]3[C@@H]2CCN3Cc2cccs2)n1, Cc1cccc(CN2CCc3onc(Cn4cccc4)c3C2)n1 is higher in cytotoxicity at 10 µM: -117% for the first, 7.81% for the second.

Going from O=C(C1CCSCC1)N1CC[C@H]2OCC[C@@]2(COCC2CC2)C1 to CN(C)CC(=O)N1CCC2(CC1)COCCN(c1ncccn1)C2, the cytotoxicity at 10 µM rises from -1.16% to 5.38%.

First: O=C(c1ccco1)N1CCCC2(CN(Cc3ccsc3)CCO2)C1 (centres undefined)
Second: CN1CCN2C[C@@H](CO)[C@H](c3ccccc3)[C@H]2C1
The cytotoxicity at 10 µM of the first is lower: -2.37% for the first, 8.78% for the second.

Compared with CCN(CC)CC(=O)NCCc1csc(N2CCCC2)n1, CCCc1nc(CNCC2CCCN2c2cccnn2)cs1 (centres undefined) is lower in cytotoxicity at 10 µM: 8.55% for the first, -7.07% for the second.

First: COc1cc(OC)c(C2Nc3cc(Cl)ccc3C3=NCCN32)cc1OC (centres undefined)
Second: CN(Cc1cnc(C(C)(C)C)nc1)Cc1nc2ccc(F)cc2[nH]1
The cytotoxicity at 10 µM of the first is higher: -3.14% for the first, -12.3% for the second.

CC(C)c1nn(C)c(N(C)C)c1CNCc1ccc(N(C)C)nc1 showed a cytotoxicity at 10 µM of -8.42%.

Reference: ChEMBL document CHEMBL4513216, “Probing the Open Global Health Chemical Diversity Library for Multistage-Active Starting Points for Next-Generation Antimalarials” (ACS Infect Dis, 2020)
